# In ChEMBL document CHEMBL1152595, “Synthesis and biological evaluation of 2,3,4-triarylbenzopyran derivatives as SERM and therapeutic agent for breast cancer” (Bioorg Med Chem, 2009):
# Tests used:
# Rattus norvegicus [1] = test: Estrogenic agonistic activity in bilaterally ovariectomized Sprague-Dawley rat assessed as uterine weight gain at 10 mg/kg, po once daily for three days measured on day 31 of age; format: functional
# How it was run: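 Immature rats dosed orally once daily for three consecutive days; vehicle-only group as control. Autopsy 24 h after last dose on day 31 of age: vaginal smear taken, uterus excised, blotted and weighed fresh. Vaginal opening, vaginal epithelial cornification and uterine weight increase scored; gain expressed as percent of vehicle control; means ± SEM, at least six per group.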
# Rattus norvegicus [2] = test: Estrogenic antagonistic activity in bilaterally ovariectomized Sprague-Dawley rat assessed as inhibition of ethynylesterol-induced uterine weight at 10 mg/kg, po once daily for 3 days measured on day 31 of age; format: functional
# How it was run: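 Antagonism read as uterine fresh weight in rats given compound orally at 10 mg/kg/day alongside 17α-ethynylestradiol (0.02 mg/kg/day); inhibition expressed relative to the ethynylestradiol-only group; means ± SEM, at least six animals per group.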
# HEK293 = test: Antiproliferative activity against human HEK293 cells after 48 hrs by MTT assay; format: cell-based; conditions: HEK293, 48 h
# How it was run: (§1)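 MTT assay: cells seeded at 1 × 10^4 per well in DMEM with 10% FBS, left 24 h at 37 °C in CO2; compounds diluted in medium added alongside vehicle control for 48 h; MTT (5 mg/mL) added for 4 h, formazan dissolved in DMSO, absorbance read at 540 nm; IC50 in µM.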
# MCF7 = test: Antiproliferative activity against human MCF7 cells after 48 hrs by MTT assay; format: functional, cell-based; how it was run: as §1
# MDA-MB-231 = test: Antiproliferative activity against human MDA-MB-231 cells after 48 hrs by MTT assay; format: functional, cell-based; how it was run: as §1
# [3] = Homo sapiens, MCF7, 48 h, read-out: IC50
# [4] = Homo sapiens, MDA-MB-231, 48 h, read-out: IC50
Compound,Activity (Rattus norvegicus [1]),inhibition in vivo at 10 mg/kg (Rattus norvegicus [2]),IC50 (HEK293),IC50 (MCF7; mcf7),IC50 (MDA-MB-231; mda-mb-231),IC50 (MCF7; [3]),IC50 (MDA-MB-231; [4])
CC(=O)Oc1ccc([C@@H]2Oc3ccccc3[C@H](c3ccc(O)cc3)[C@H]2c2ccccc2)cc1,105.18%,4.2%,> 100 µM,Not Active,Not Active,–,–
CC(=O)Oc1ccc([C@@H]2Oc3ccccc3[C@H](c3ccc(OCCCN(C)C)cc3)[C@H]2c2ccccc2)cc1,117.2%,58.4%,14 µM,–,–,11 µM,5.61 µM
CC(=O)Oc1ccc([C@@H]2Oc3ccccc3[C@H](c3ccc(OCCN(C(C)C)C(C)C)cc3)[C@H]2c2ccccc2)cc1,146.6%,73.9%,–,Not Active,Not Active,–,–
Oc1ccc([C@@H]2Oc3ccccc3[C@H](c3ccc(OCCN4CCCC4)cc3)[C@H]2c2ccccc2)cc1,11.25%,69.2%,36.3 µM,–,–,18.4 µM,17.8 µM
CCN(CC)CCOc1ccc([C@H]2c3ccccc3O[C@@H](c3ccc(OC(C)=O)cc3)[C@@H]2c2ccccc2)cc1,41.2%,59.3%,16.1 µM,–,Not Active,11.7 µM,–
O=C1c2ccccc2O[C@@H](c2ccc(OCCN3CCCC3)cc2)[C@@H]1c1ccccc1,13.17%,45.4%,34 µM,Not Active,Not Active,–,–
Oc1ccc([C@@H]2Oc3ccccc3[C@H](c3ccc(OCCN4CCCCC4)cc3)[C@H]2c2ccccc2)cc1,28.2%,51.5%,38.3 µM,–,–,7.79 µM,8.65 µM
OC1c2ccccc2O[C@@H](c2ccc(OCCN3CCCC3)cc2)[C@@H]1c1ccccc1 (some centres undefined),124.5%,29%,–,Not Active,Not Active,–,–
Oc1ccc([C@H]2c3ccccc3O[C@@H](c3ccc(O)cc3)[C@@H]2c2ccccc2)cc1,142.9%,21.2%,> 500 µM,Not Active,Not Active,–,–
CC(=O)Oc1ccc([C@@H]2Oc3ccccc3[C@H](c3ccc(OCCN4CCCCC4)cc3)[C@H]2c2ccccc2)cc1,171.4%,51.4%,29.8 µM,–,–,16.8 µM,14 µM
CC(=O)Oc1ccc([C@@H]2Oc3ccccc3[C@H](c3ccc(OCCN4CCCCCC4)cc3)[C@H]2c2ccccc2)cc1,108.3%,30.6%,88.6 µM,Not Active,Not Active,–,–
CC(C)N(CCOc1ccc([C@H]2c3ccccc3O[C@@H](c3ccc(O)cc3)[C@@H]2c2ccccc2)cc1)C(C)C,225%,69%,20.5 µM,–,–,6.97 µM,7.48 µM
COc1ccc2c(c1)OC(C)(C)C(c1ccccc1)C2c1ccc(OCCN2CCCC2)cc1 (centres undefined) [ORMELOXIFENE],164.3%,77.9%,–,–,–,–,–
CC/C(=C(\c1ccccc1)c1ccc(OCCN(C)C)cc1)c1ccccc1 [TAMOXIFEN],208.8%,27.4%,–,–,–,7.65 µM,9.86 µM
